{"source": "ChEMBL document CHEMBL2331364", "about": "“A synthetic dolastatin 10 analogue suppresses microtubule dynamics, inhibits cell proliferation, and induces apoptotic cell death” (J Med Chem, 2013)", "key": {"MCF7 [1]": {"system": "MCF7", "experiment": "Cytotoxicity against human MCF7 cells after 24 to 48 hrs by trypan blue assay", "type": "functional, cell-based", "method_in_brief": "(§1)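 Cells were seeded at 1 × 10^5 cells/mL, grown 24 h at 37 °C in 5% CO2, then given vehicle (0.1% DMSO) or 1–80 nM for a further 24 or 48 h. Attached plus floating cells were counted after trypan blue staining. Percent inhibition was plotted against concentration to give IC50. Average of three independent experiments.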"}, "MCF7 [2]": {"system": "MCF7", "experiment": "Inhibition of microtubule (unknown origin) dynamics in GFP-tubulin transfected human MCF7 cells assessed as microtubule shortening time at 15 nM by confocal laser scanning microscopy (reference value: 27 +/- 8 %)", "type": "cell-based", "set-up": "scale not given: the % may be the effect or the level left", "method_in_brief": "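EGFP-tubulin-transfected MCF-7 cells grown in EMEM with 10% FBS at 37 °C in 5% CO2, exposed to 15 nM compound (DMSO vehicle) or vehicle. Individual microtubules were followed by time-lapse confocal laser scanning microscopy and life-history traces were recorded. Kinetic parameters were derived from these traces, 20 microtubules per condition. Significance was tested by one-way ANOVA.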"}, "Homo sapiens": {"species": "Homo sapiens", "experiment": "Inhibition of microtubule (unknown origin) GTPase activity using GTP as substrate assessed as reduction of inorganic phosphate release incubated for 10 mins prior to substrate addition measured after 10 mins by ammonium molybdate malachite green assay", "method_in_brief": "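GTP (1 mM) was added and the mixture polymerized at 37 °C for 10 min. Reactions were stopped with perchloric acid, and released phosphate was measured by ammonium molybdate–malachite green.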"}, "Tubulin (Capra hircus)": {"system": "Tubulin (Capra hircus)", "experiment": "Inhibition of goat brain microtubule GTPase activity using GTP as substrate assessed as reduction of inorganic phosphate release at 5 uM incubated for 10 mins prior to substrate addition measured after 10 mins by ammonium molybdate malachite green assay relative to control"}, "Tubulin (Homo sapiens)": {"molecular_target": "Tubulin (Homo sapiens) (UniProt P68371+Q9H4B7+P0DPH7+P68366+Q13509+Q71U36+P04350+Q3ZCM7+P07437+P68363+Q9BQE3+Q6PEY2+Q13885+Q9BVA1+Q9BUF5)", "experiment": "(§2) Binding affinity to tubulin (unknown origin) after 15 mins by fluorescence spectrophotometry", "type": "protein-complex assay", "method_in_brief": "(§3)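 Goat brain tubulin (2 μM) was incubated with ligand (5–100 μM) in 25 mM Pipes pH 6.8 for 15 min at 25 °C, read with excitation 295 nm and emission 336 nm in a 0.3 cm cell. No inner-filter correction was applied. ΔF was fitted to a quadratic binding equation to give Kd. Value is the average of five independent experiments.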"}, "Tubulin": {"molecular_target": "Tubulin", "experiment": "as §2", "type": "protein-complex assay, Homo sapiens", "method_in_brief": "as §3"}, "MDA-MB-231": {"system": "MDA-MB-231", "experiment": "Cytotoxicity against human MDA-MB-231 cells after 24 to 48 hrs by trypan blue assay", "type": "functional, cell-based", "method_in_brief": "as §1"}, "HeLa [3]": {"system": "HeLa", "experiment": "Inhibition of mitosis in human HeLa cells assessed as mitotic index ratio at 30 nM after 48 hrs by Hoechst 33258 DNA staining assay (reference value: 3)", "type": "functional", "method_in_brief": "(§4)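 HeLa cells were treated with vehicle or 7, 15 or 30 nM compound for 24 or 48 h. DNA was stained with Hoechst 33258, and mitotic cells were counted by fluorescence microscopy to give the mitotic index, compared against vehicle-treated cells.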"}, "HeLa [4]": {"system": "HeLa", "experiment": "Induction of apoptosis in human HeLa cells assessed as caspase-3 activation at 30 nM after 24 hrs by Western blot analysis", "type": "functional, cell-based", "method_in_brief": "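HeLa cells were treated with vehicle or 30 nM for 24 h and washed twice in PBS. Lysates were Western blotted with antibodies to JNK1, phospho-JNK, procaspase-3 and PARP.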"}, "HeLa [5]": {"system": "HeLa", "experiment": "Inhibition of microtubule-kinetochore tension in human HeLa cells assessed as BubR1 accumulation at kinetochoric region at 15 to 45 nM after 24 hrs by Hoechst 33258 dye-based Hec1 staining assay", "type": "cell-based"}, "HeLa [6]": {"system": "HeLa", "experiment": "Inhibition of mitosis in human HeLa cells assessed as mitotic index ratio at 15 nM after 24 hrs by Hoechst 33258 DNA staining assay (reference value: 3.2)", "type": "functional", "method_in_brief": "as §4"}, "Capra hircus": {"species": "Capra hircus", "experiment": "Inhibition of goat brain tubulin polymerization at 5 uM incubated for 20 mins prior to GTP addition measured for 30 mins by 90 degree light scattering-based fluorescence spectrophotometric method", "method_in_brief": "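Goat brain tubulin (10 μM) was preincubated with compound (5 μM; or 1, 5, 7, 10 μM) in 1 M monosodium glutamate, 3 mM MgCl2, 1 mM EGTA, 25 mM Pipes pH 6.8 on ice for 20 min. GTP (1 mM) was then added and assembly followed by 90° light scattering at 400 nm for 30 min at 37 °C. Experiment run twice.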"}, "HeLa [7]": {"system": "HeLa", "experiment": "Inhibition of mitosis in human HeLa cells assessed as mitotic index ratio at 7 nM after 48 hrs by Hoechst 33258 DNA staining assay (reference value: 3)", "type": "functional", "method_in_brief": "as §4"}, "HeLa [8]": {"system": "HeLa", "experiment": "Induction of interphase microtubule depolymerization in human HeLa cells at 35 nM after 3 hrs by Hoechst 33258 dye-based fluorescence microscopy", "type": "cell-based", "method_in_brief": "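HeLa cells were given a brief 3 h exposure to 35 nM. Interphase microtubules were then immunostained and examined by fluorescence microscopy.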"}, "HeLa [9]": {"system": "HeLa", "experiment": "Inhibition of microtubule-kinetochore tension in human HeLa cells assessed as Mad2 accumulation at kinetochoric region at 15 to 45 nM after 24 hrs by Hoechst 33258 dye-based Hec1 staining assay", "type": "cell-based"}, "HeLa [10]": {"system": "HeLa", "experiment": "Cell cycle arrest in human HeLa cells assessed as accumulation at G2/M phase at 45 nM after 24 hrs by propidium iodide staining-based flow cytometry (reference value: 4%)", "type": "functional"}, "HeLa [11]": {"system": "HeLa", "experiment": "Induction of mitotic microtubule depolymerization in human HeLa cells assessed as multipolar spindle formation at 30 nM after 24 hrs by Hoechst 33258 dye-based fluorescence microscopy", "type": "cell-based"}, "MCF7 [12]": {"system": "MCF7", "experiment": "Induction of mitotic microtubule depolymerization in human MCF7 cells at 15 nM after 48 hrs by Hoechst 33258 dye-based fluorescence microscopy", "type": "cell-based"}, "HeLa [13]": {"system": "HeLa", "experiment": "Antimitotic activity in human HeLa cells assessed as increase in phosphohistone H3 (Ser10) positive cell population at 30 nM after 24 hrs by fluorescence microscopic analysis (reference value: 3 +/- 0.3 %)", "type": "functional"}}, "note": "Activity calls are given as the source filed them. The calls are words filed in the database; no cut-off is given here."}
{"smiles": "CC[C@H](C)[C@@H]([C@@H](CC(=O)NC[C@H]1O[C@H](C(=O)NCCc2ccccc2)[C@@H](OC)[C@@H]1OC)OC)N(C)C(=O)[C@@H](NC(=O)[C@@H](NC)C(C)C)C(C)C", "values": [{"measurement": "IC50", "setting": "MCF7 [1]", "result": 15, "unit": "nM"}, {"measurement": "Activity", "setting": "MCF7 [2]", "result": 19, "unit": "%"}, {"measurement": "inhibition", "setting": "Homo sapiens", "result": "Dose-dependent effect"}, {"measurement": "inhibition", "setting": "Tubulin (Capra hircus)", "result": 42, "unit": "%"}, {"measurement": "Activity", "setting": "Tubulin (Homo sapiens)", "result": "Dose-dependent effect"}, {"measurement": "Kd", "setting": "Tubulin", "result": 29.4, "unit": "µM"}, {"measurement": "IC50", "setting": "MDA-MB-231", "result": 13, "unit": "nM"}, {"measurement": "Ratio", "setting": "HeLa [3]", "result": 16}, {"measurement": "Activity", "setting": "HeLa [4]", "result": "Active"}, {"measurement": "Activity", "setting": "HeLa [5]", "result": "Active"}, {"measurement": "Ratio", "setting": "HeLa [6]", "result": 9}, {"measurement": "inhibition", "setting": "Capra hircus", "result": 37, "unit": "%"}, {"measurement": "Ratio", "setting": "HeLa [7]", "result": 7.5}, {"measurement": "Activity", "setting": "HeLa [8]", "result": "Active"}, {"measurement": "Activity", "setting": "HeLa [9]", "result": "Active"}, {"measurement": "Activity", "setting": "HeLa [10]", "result": 17, "unit": "%"}, {"measurement": "Activity", "setting": "HeLa [11]", "result": "Active"}, {"measurement": "Activity", "setting": "MCF7 [12]", "result": "Active"}, {"measurement": "Activity", "setting": "HeLa [13]", "result": 14, "unit": "%"}]}
